NS3 helicase inh – HCV NS3 helicase inhibition; NS3 helicase DNA unwinding, Cy5 molecular beacon fluorescence; AID 1800; inhibition, % at 10.9 µM; 290,000 compounds, 0.56% hits;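 active = inhibition above the mean of all tested compounds plus 3 SD, set per campaign, cut at about 35% in these data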;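 also: 0% = DMSO wells and 100% = thioflavine S control wells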
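Assay system: hepatitis C virus NS3 helicase domain fragment enzyme. Also added: annealed dual-labelled DNA beacon duplex, ATP-started. Timing: 1 h reaction at 25 °C, ATP-initiated. Technique: Cy5 fluorescence at 0 and 60 min, beacon hairpin quenching. Evaluation: % inhibition of unwinding. Replication: one well per compound.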
NR3A LBD binder – modulates the human NR3A ligand-binding domain. Tm shift relative to glycine control, % at 25 µM. NR3A LBD differential scanning fluorimetry, Tm shift; 0% = protein alone, 100% = glycine-bound protein. 340,000 compounds, 2.5% hits;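 active = melting temperature shift of at least 10% of the positive control shift, at one fixed dose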
FGF22 binding – binders of recombinant human FGF22 by thermal shift. SYPRO orange fluorescence; percent of sucrose octasulfate shift, DMSO zero. activity (Tm shift, normalised), % at 9.99 µM. Q9HCT0. 340,000 compounds, 1.5% hits;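 active = mean Tm shift, scaled 0 neutral to 100 positive control, at about 1.3% or above, every replicate too, limit read from the data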
Target sequence (Q9HCT0 whole entry, looked up): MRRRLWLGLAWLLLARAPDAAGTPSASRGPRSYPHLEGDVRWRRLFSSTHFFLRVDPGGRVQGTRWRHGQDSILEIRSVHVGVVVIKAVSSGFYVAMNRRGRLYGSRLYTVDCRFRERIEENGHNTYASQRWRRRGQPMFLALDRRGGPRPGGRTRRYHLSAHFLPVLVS
ZTA DNA inh – counter-screen for EBNA-1 inhibitors: inhibitors of Epstein-Barr virus ZTA | inhibition, % at 11 µM | ZTA-DNA binding, fluorescence polarization | 320,000 compounds, 0.15% hits | AID 2234; in the data active = inhibition above about 33%
Target sequence (P03206 whole entry, looked up): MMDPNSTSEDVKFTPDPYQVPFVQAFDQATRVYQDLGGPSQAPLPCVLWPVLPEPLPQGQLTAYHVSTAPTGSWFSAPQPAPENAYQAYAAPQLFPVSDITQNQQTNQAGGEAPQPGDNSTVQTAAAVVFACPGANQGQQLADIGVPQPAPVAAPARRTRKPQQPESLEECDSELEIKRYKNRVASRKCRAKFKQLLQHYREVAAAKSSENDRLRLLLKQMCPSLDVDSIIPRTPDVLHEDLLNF
FID counter – counter-screen for HCV NS3 helicase inhibitors: DNA intercalator displacement; DNA fluorescent intercalator displacement, fluorescence; 290,000 compounds, 0.17% hits; inhibition, % at 7.9 µM; in the data active = inhibition above about 37%;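 also: 0% = vehicle and 100% = reference compound; higher means more ethidium bromide displaced from hairpin DNA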
EBNA-1 inhibitor – blocks EBNA-1 binding to DNA. EBNA-1 DNA binding, fluorescence polarization. inhibition, % at 14.8 µM. 300,000 compounds, 0.34% hits; in the data active = inhibition above about 28%
An asterisk follows results filed as active; · = not tested or not shown. An excerpt weighted towards active compounds, which were near 3.6% of everything screened.

SMILES	NS3 helicase inh	NR3A LBD binder	FGF22 binding	ZTA DNA inh	FID counter	EBNA-1 inhibitor
Cc1ccc(/C=N/NS(=O)(=O)c2ccccc2)o1	10	21*	·	-2	-5	0
O=C(c1ccc(OC2CCN(Cc3ccc(C(F)(F)F)cc3)CC2)cc1)N1CCCCC1	-31	0	0	-2	19	-4
COc1ccc(N2CCN(C(=S)Nc3cc(C)cc(C)c3)CC2)cc1	4	1	·	12	-1	12
O=C(CCC(=O)c1ccc(F)cc1)Nc1cccc(S(=O)(=O)Nc2cccc(Cl)c2)c1	-7	28*	0	5	-8	9
O=C(N/N=C/c1cccs1)[C@H]1C[C@@H]1c1ccccc1	-9	22*	·	2	-3	-4
C[C@H]1CN([C@@H](C)CO)C(=O)c2cc(C#CCc3ccccc3)cnc2O[C@@H]1CN(C)CC1CCCC1	·	·	0	·	·	·
CN(C)CCNc1nc2sc3c(c2c(=O)n1CCc1ccccc1)CCCCC3	-59	0	0	8	29	-9
COc1ccc(/C=C/C(=O)Nc2ccc(S(=O)(=O)Nc3onc(C)c3C)cc2)cc1OC	13	0	0	-5	-34	2
O=C(C[C@@H]1CC[C@H]2[C@@H](COC[C@H](O)CN2C(=O)Nc2cccc(F)c2)O1)NCc1ccccc1Cl	·	·	0	·	·	·
CCCc1c(C)c2ccc(OCC(C)=O)cc2oc1=O	0	12*	·	-5	-11	-9
CO[C@@H]1CN(C)C(=O)c2ccc(NC(=O)Cc3ccccc3)cc2OC[C@@H](C)N(CC2CC2)C[C@@H]1C	·	·	0	·	·	·
COc1cccc(NS(=O)(=O)c2cc3[nH]c(=O)c(=O)[nH]c3cc2C)c1	8	-4	0	6	-10	5
O=C1/C(=C\c2ccc(O)cc2)SC(=S)N1Cc1ccccc1	-8	34*	0	-3	16	-13
NS(=O)(=O)c1ccc(NCc2cnc3ccccc3c2)cc1	·	·	0	·	·	·
COc1ccc(CCNC(=O)CN2C(=O)NC(Cc3c[nH]c4ccccc34)C2=O)cc1 (stereo not given)	14	25*	0	-11	-21	-8
Cc1ccc(S(=O)(=O)N2CCOC2CNC(=O)C(=O)NCCc2c[nH]c3ccccc23)cc1 (stereo not given)	0	1	44*	-15	-20	6
COc1ccc(Cl)cc1NC(=O)c1cc(-c2cc(C)ccc2O)n[nH]1	-10	300*	0	19	-5	2
N#CCC(=O)Nc1ccc(C(=O)OCc2ccccc2Oc2ccccc2)cc1	-26	17*	0	11	-1	7
Cc1ccc(S(=O)(=O)N(Cc2ccccc2)Cc2ccco2)cc1	0	-1	·	2	-10	-7
Cc1ccc(/C=N/NC(=O)c2nnn(-c3nonc3N)c2CSc2ccccc2)o1	-2	-4	43*	4	-26	2
CC(C)NC(=O)N1[C@H](CO)[C@@H](c2ccccc2-c2ccc(F)cc2)[C@@H]1C#N	·	·	1	·	·	·
C[C@@H]1CN([C@H](C)CO)C(=O)c2cc(C#CCN(C)C)cnc2O[C@@H]1CN(C)Cc1cccc(C(=O)O)c1	·	·	0	·	·	·
CC(C)C#Cc1ccc2c(c1)O[C@@H](CN(C)C(=O)c1cccnc1)[C@H](C)CN([C@H](C)CO)S2(=O)=O	·	·	0	·	·	·
Fc1ccc(-c2csc(Nc3ccccn3)n2)c(F)c1	-9	32*	0	9	12	-6
C[C@H](CO)N1C[C@H](C)[C@H](CN(C)C(=O)C2CC2)Oc2ncc(-c3ccc(C(=O)N(C)C)cc3)cc2C1=O	·	·	0	·	·	·
SMILES	NS3 helicase inh	NR3A LBD binder	FGF22 binding	ZTA DNA inh	FID counter	EBNA-1 inhibitor
S=C(NCCCc1ccccc1)Nc1ccccc1Cl	-10	18*	0	3	1	8
C[C@H](CO)N1C[C@H](C)[C@H](CN(C)Cc2ccc(C(F)(F)F)cc2)OCCCC[C@H](C)Oc2ccc(NC(=O)CCCN(C)C)cc2C1=O	·	·	0	·	·	·
O=C(Nn1c(O)c(C=C2N=c3ccccc3=N2)sc1=S)c1cccc(Cl)c1	11	29*	·	-2	16	-7
COc1ccccc1NC(=O)c1ccc(NC(=O)COC(=O)C2CC2C)cc1 (stereo not given)	11	-14	·	-16	-22	-6
CC(=O)Nc1ccc2c(c1)OCO2	4	-4	0	1	0	-5
CCC(c1ccccc1)c1nc(-c2cccnc2)no1 (stereo not given)	-2	12*	0	5	-7	-14
CSc1ccc(/C=N/NC(=O)c2cccs2)cc1	4	13*	0	6	-10	9
COc1ccc(-c2cc(C(=O)O)c3ccccc3n2)c(OC)c1	1	2	·	-6	1	-12
O=C(N/N=C/c1ccncc1)c1cccs1	7	-1	·	8	-2	9
COc1cc(/C=N/NC(=O)c2nc(-c3ccccc3)n(-c3ccccc3)n2)ccc1O	-8	-2	·	-3	-32	7
O=C(NCCCn1ccnc1)c1ccc(Cl)cc1[N+](=O)[O-]	2	-5	43*	-8	5	-7
Cc1[nH]c2ccccc2c1C(=O)C(=O)N1CCOCC1	1	-1	0	-8	-7	7
Cc1cc(Br)cc(C)c1OCC(=O)NNC(=O)c1cccs1	-7	13*	0	5	-19	-6
O=C(NC1CCC1)[C@H]1[C@H](CO)[C@H]2Cn3c(ccc(-c4cccc(F)c4)c3=O)[C@@H]1N2Cc1cocn1	·	·	0	·	·	·
Oc1ccc2c(c1)c1ccccc1c1ncccc21	·	31*	0	·	·	·
C[C@@H]1CN([C@H](C)CO)C(=O)c2cccc(NC(=O)c3ccncc3)c2O[C@H]1CN(C)Cc1ccccc1	·	·	0	·	·	·
COc1ccc(CN(C)C[C@H]2OCCCC[C@H](C)Oc3ccc(NS(=O)(=O)c4ccc(F)cc4)cc3C(=O)N([C@@H](C)CO)C[C@H]2C)cc1	·	·	0	·	·	·
CCCCCC1(C(=O)OCC)CC(CSC(=N)N)OC1=O (stereo not given)	-9	1	44*	-3	7	2

Screening data deposited in PubChem by several laboratories.
